The source of these data is ChEMBL document CHEMBL4513216, “Probing the Open Global Health Chemical Diversity Library for Multistage-Active Starting Points for Next-Generation Antimalarials” (ACS Infect Dis, 2020).

The nature of this data set: Toxicity liver stage against HepG2, at 10uM. It counts as cell-based. The arrangement: test concentration 10 uM, cell line HepG2-A16-CD81EGFP. To be noted: human, HepG2-A16-CD81EGFP cells; read-out: INHIBITION
The procedure, abridged:
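Uninfected HepG2-A16-CD81EGFP cells, 3 × 10^3 per well, 1536-well, plated on prespotted compound at 10 μM final, parasite-free screening media added to match infected plates; puromycin 10 μM positive, DMSO 0.5% negative; run in parallel with 48 h PbLuc assay at 37 °C, 5% CO2; viability by CellTiter-Glo luminescence, normalized to controls.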
With `CC(c1ccc(F)cc1)N1CCN(Cc2ccc(C#N)cc2)CC1` (stereo unspecified), the cytotoxicity at 10 µM is -6.17%. The figure for `O=C(NC[C@H]1OC[C@@H](NCc2ccc(F)cc2)[C@@H]1O)c1ccncc1` is 7.2%. `CCCN(CCC)CCNc1c(-c2ccccc2)c(=O)c1=O`: the cytotoxicity at 10 µM is -82.1%. In the case of `CCCS(=O)(=O)N1CC(=O)N(Cc2cccc(OC)c2OC)CC(O)C1` (stereo unspecified), the cytotoxicity at 10 µM was -12.9%. The figure for `O=C(CCn1ccc2cc(Br)ccc21)NC[C@@H]1CCCN2CCCC[C@H]12` is 8.35%; for `Cc1ccccc1C(=O)N1CC2(COC(C)(C)OC2)C1` it is 4.56%. In the case of `COC[C@]12COC[C@H]1CN(C(=O)C1CC(F)(F)C1)C2` it was 5.83%; in that of `CCC1=N[C@@]2(CC[C@@H]3CN(C(=O)NCC(C)C)C[C@@H]32)C(=O)N1CCOC`, 10.3%. In the case of `Cc1ccc(C)c(NC(=O)Cn2cc(I)cn2)c1` it was 7.72%; in that of `CC(=O)c1c(C)nn(S(=O)(=O)c2ccccc2)c1C`, -0.305%. With `CCc1ccccc1N1CC(c2nnc(N)s2)CC1=O` (stereo unspecified), the cytotoxicity at 10 µM came to 0.502%. On to `CC(=O)N1CC2(CCCN(Cc3ccc(Cl)cc3)C2)Cc2ccccc21` (stereo unspecified), for which the cytotoxicity at 10 µM is 10.6%. In the case of `O=c1cc(CN(CCO)C2CC2)nc2ccc(Cl)cn12` it was 14.7%. The figure for `Cc1nc(NS(=O)(=O)c2cc(C)c(Br)cc2C)no1` is 5.42%; for `Cc1cc(N2CCC(NS(C)(=O)=O)CC2)nc(C(C)C)n1` it is -3.36%; for `CCN(Cc1cccc(Cl)c1)Cc1ncc(C(C)(C)C)o1` it is 11.2%. Take `O=C(c1ccccc1)N1CCN(C2CCc3ccc(F)cc32)CC1` (stereo unspecified): the cytotoxicity at 10 µM amounted to 11.1%. Take `COc1ccc(OC)c(C(=O)Nc2cccnc2-n2cncn2)c1`: the cytotoxicity at 10 µM is -17%. Regarding `Cc1nc(-c2ccc(S(=O)(=O)N3CCSCC3)cc2)co1`, the cytotoxicity at 10 µM worked out at 5.18%. The figure for `Cc1cnn(C2CN(CCCOc3ccc(C#N)cc3)C2)c1` is 4.09%. In the case of `Cc1c(COC(C)C)cccc1NC(=O)N1CCCC(CO)C1` (stereo unspecified) it was -5.44%; in that of `O=C(c1sccc1C1CC1)N1CCN(c2ncccn2)CC1`, -6.87%; in that of `O=C(c1ccc(-n2cccn2)c(F)c1)N1CCCN2CCCC2C1` (stereo unspecified), -3.9%.

As for `Cc1ccc(CNC(=O)N2CCOCC2C2CC2)cc1F` (stereo unspecified), the cytotoxicity at 10 µM stood at 10.4%. In the case of `CCOc1ccccc1NC(C)C(=O)N(C)Cc1cccc(F)c1` (stereo unspecified), the cytotoxicity at 10 µM came out at 12.1%.

As to `Cc1cc(NC2CCc3nc(C(C)C)nn3C2)n2ncnc2n1` (stereo unspecified), the cytotoxicity at 10 µM came out at 13.4%.

As for `O=C(Cc1ccc2c(c1)OCO2)N1CCN(c2ccncc2)CC1`, the cytotoxicity at 10 µM was -22.9%.

`CCn1cnnc1C1CCN(C(=O)c2ccc(OC(C)C)nc2)CC1`: the cytotoxicity at 10 µM is 1.14%. `c1nc(N2CCOC(Cn3cncn3)C2)c2sccc2n1` (stereo unspecified): the cytotoxicity at 10 µM was found to be 16.7%.

In the case of `Cc1cc2cc(CNC3CCN(S(C)(=O)=O)CC3)oc2cc1C`, the cytotoxicity at 10 µM is -0.779%. The figure for `CCN(CC(=O)Nc1c(C)n[nH]c1C)CC(O)c1ccc(C)cc1` (stereo unspecified) is -2.86%; for `Cc1n[nH]c(C2CN(CCCOc3ccc(F)cc3)CCO2)n1` (stereo unspecified) it is -5.76%. In the case of `CN(Cc1ccccc1NCc1ncc[nH]1)C(=O)c1cccs1` it was -3.21%; in that of `CN(CC(O)C1CC1)C(=O)c1ccc(-c2nc(C3CC3)no2)cc1` (stereo unspecified), -3.45%; in that of `COc1cccc(S(=O)(=O)CCNCCn2cccn2)c1`, -4.96%.

On to `O=C(CCN1CCOCC1)Nc1cccc(CNCc2cccs2)c1`, for which the cytotoxicity at 10 µM is 5.04%. On to `Cc1ccccc1CS(=O)(=O)CC(=O)N(C)Cc1ccccc1`, for which the cytotoxicity at 10 µM amounted to 2.84%. The figure for `COCc1nc(C(=O)N2CCN(Cc3cc(C)on3)CC2)cs1` is -15%. In the case of `COc1ccc(CNC(=O)c2ccc(Br)cn2)cc1` it was -18%; in that of `CC(C1CC1)N(C)C(=O)CCn1cccn1` (stereo unspecified), -2.37%.

For `Cc1nc(CN2CCC23CCN(Cc2ccco2)CC3)cs1`, the cytotoxicity at 10 µM is -114%.

Consider `O=C1CC[C@@H]2[C@@H](CCN2S(=O)(=O)C2CC2)N1CC1CC1`, for which the cytotoxicity at 10 µM was -79.4%. The figure for `Cn1c2c(ccc1=O)CC(NC(=O)c1ccsc1)CC2` (stereo unspecified) is -1.87%; for `CCN1CCOCC2(C1)CN(C(=O)c1c(C)noc1C)CCO2` (stereo unspecified) it is 13.8%; for `CN(C)CCOCc1cncc2c1CCN(C(=O)c1cscn1)C2` it is -102%. The figure for `CC(C)n1c2ccccc2c2c1cc(C(=O)N(C)C)n2S(C)(=O)=O` is -90.8%; for `Cc1ccccc1N1CCCN(C(=O)CCc2nncn2C)CC1` it is 3.82%. In the case of `CC(C)(C(=O)NCC1CCN(Cc2ccccn2)C1)c1ccccc1` (stereo unspecified) it was -3.09%. As to `Cc1cc(C)n(CC(C)Nc2nc(-c3ccncc3)nc3c2CNC3)n1` (stereo unspecified), the cytotoxicity at 10 µM is -1.75%.

Turning to `c1cnn(CC2CCN(c3nc(C4CC4)nc4c3CCNCC4)CC2)c1`, the cytotoxicity at 10 µM was -2.84%. In the case of `CCN(CC)c1ncccc1CNCc1ccc(Cl)s1`, the cytotoxicity at 10 µM was 10.6%. Turning to `Cc1nn(C2CCCC2)c2nc(C(C)(C)CN3CCN(C)CC3)[nH]c12`, the cytotoxicity at 10 µM was -6.61%. In the case of `N#CC1CCCN(S(=O)(=O)c2ccc(C(=O)NCC(F)F)cc2)C1` (stereo unspecified) it was 6.74%. The figure for `CCN(CCOC)C(=O)CCc1scnc1C` is -15.8%.

`CN(CCCc1cnn(C)c1)Cc1cc2n(n1)CCCNC2`: the cytotoxicity at 10 µM came to 6.49%.

On to `CCn1c(C)nnc1SCCNC(=O)c1cnc(N(C)C)nc1C`, for which the cytotoxicity at 10 µM is 6.9%.

For the compound `CCOc1ncccc1Cn1cc(-c2ccc(CO)o2)nn1`, the cytotoxicity at 10 µM is -1.91%. For `Cc1[nH]c2c(F)cccc2c1CC(=O)N1CCC(NS(C)(=O)=O)CC1`, the cytotoxicity at 10 µM was 7.58%. With `CCc1nc(N2CCCC(CCCOC)C2)c2cnn(C)c2n1` (stereo unspecified), the cytotoxicity at 10 µM is 6.46%. In the case of `Cc1nn(C)cc1-c1ccnc(N(C)Cc2ccon2)n1` it was -8.71%; in that of `C=C(C)COc1ccccc1CN1CCCC(C(=O)NCCCO)C1` (stereo unspecified), 7.36%; in that of `Cc1ccc(F)cc1-n1c(CN(C)S(C)(=O)=O)n[nH]c1=O`, 2.19%. Consider `Fc1ccccc1CN1CCCC(NC2CCOCC2)C1` (stereo unspecified), for which the cytotoxicity at 10 µM turned out to be 6.56%.

For the compound `CCCC(=O)Nc1cc2c(cc1OC)NC(=O)CC2c1ccc(CC)o1` (stereo unspecified), the cytotoxicity at 10 µM came to 2.01%. For `CSCCNC(=O)c1coc(COc2ccc(F)cc2)n1`, the cytotoxicity at 10 µM came out at 1.75%. For the compound `CC1CN(S(=O)(=O)c2ccc(C(=O)NCC(F)F)cc2)CCCO1` (stereo unspecified), the cytotoxicity at 10 µM stood at 4.05%.

In the case of `COc1cccc(C(=O)Nc2ccc(OC3CCN(C)CC3)cc2)c1`, the cytotoxicity at 10 µM is -6.88%. For the compound `CCSc1nsc(NC(=O)COc2ccc3c(c2)OCO3)n1`, the cytotoxicity at 10 µM was 2.03%. With `CN(C)S(=O)(=O)N1CCCC(CCC(=O)Nc2ccc(Cl)cc2)C1` (stereo unspecified), the cytotoxicity at 10 µM is -12.5%.

For the compound `Cc1nc(C)c(C(=O)N2CCc3[nH]nc(COc4ccccc4)c3C2)s1`, the cytotoxicity at 10 µM is -3.09%. As for `COCCN1CCN(C(C(=O)O)c2ccc(SC)cc2)CC1` (stereo unspecified), the cytotoxicity at 10 µM turned out to be 1.75%. Consider `Cc1nc(CNCc2c(C(C)C)nn(C)c2N2CCOCC2)cs1`, for which the cytotoxicity at 10 µM is -2.51%. Regarding `CC(Cn1ccnc1)NC(=O)N1CCN(Cc2cccs2)CC1` (stereo unspecified), the cytotoxicity at 10 µM is -5.36%. Consider `CCN(Cc1cccc(C)c1)Cc1nc2c(cnn2C)c(=O)[nH]1`, for which the cytotoxicity at 10 µM is -21.6%.

Regarding `Cc1nc2n(n1)CC(NCc1cc(Cl)c3c(c1)OCCCO3)CC2` (stereo unspecified), the cytotoxicity at 10 µM is -4.15%. Take `COc1cc(CNCc2ccc(C(C)O)cc2)cc2c1OCO2` (stereo unspecified): the cytotoxicity at 10 µM was -9.78%. Take `Cc1noc(CN2CCC(c3ccnn3CCO)CC2)n1`: the cytotoxicity at 10 µM was -9.62%. Consider `Cn1c(CN2CCCC2c2noc(C3CC3)n2)cc(=O)n(C)c1=O` (stereo unspecified), for which the cytotoxicity at 10 µM is 4.04%. As to `Cc1cnn(CC2CCCCN2C(=O)CN(C)C2CC2)c1` (stereo unspecified), the cytotoxicity at 10 µM is -1.23%. In the case of `CNS(=O)(=O)c1cccc(CNC(=O)c2c(C)oc(C)c2C)c1`, the cytotoxicity at 10 µM is -1.3%. The figure for `CN(C)[C@@H]1CN(Cc2ccccc2O)C[C@H]1c1cn(C)c2ccccc12` is 6.6%; for `Cc1nn(CCC#N)c(C)c1CCC(=O)N(C)C` it is -7.33%; for `CN(C)C(=O)N1CCC2(CC1)CNc1ccc(F)cc12` it is 8.88%. Turning to `Cc1nc2c(c(NC(C)C)n1)CCN(C(=O)c1ccno1)CC2`, the cytotoxicity at 10 µM amounted to 7.77%. In the case of `Cc1ccc(CN2C[C@@H]3CCCO[C@@H]3[C@H](NC(=O)CC3CC3)C2)s1` it was 19.9%; in that of `CN(C)C1CCN(C(=O)c2cc3c(s2)CCN3C(=O)C2CC2)CC1`, 9.61%; in that of `CN1[C@H](CN2CCCC2)C[C@@H]2CN(C(=O)Cc3cccs3)CC[C@@H]21`, 4.99%. The figure for `CNC(=O)c1cnc2n1CCN(Cc1cccnc1)C2` is 8.88%; for `CC(=O)N1CCO[C@@H]2CN(S(=O)(=O)c3cccnc3)C[C@@H]2C1` it is 3.02%.

Take `O=C(NCC1Cn2nnc(-c3ccncc3)c2CO1)c1ccsc1` (stereo unspecified): the cytotoxicity at 10 µM came out at 11.1%. In the case of `O=C(c1ccco1)N1C[C@H]2CCCN(CC3CCOCC3)[C@H]2C1` it was -0.285%; in that of `Cc1noc(C)c1CN1CCO[C@H]2CN(Cc3ccc(F)cc3)C[C@H]21`, 1.96%. In the case of `CN1C(=O)C2(CCNCC2)c2cc(F)ccc21` it was -115%; in that of `O=C1CC[C@H]2[C@H](CCN2c2ncc(F)cn2)N1c1ccccc1`, 5.86%; in that of `Cc1cccc(N2CC[C@@H]3CN(C(=O)c4ccco4)CCO[C@@H]3C2)n1`, 10.5%. In the case of `CN1[C@@H]2CC[C@H]1CN(c1cc(Sc3cccs3)nc(N)n1)CC2` it was -8.02%.
